# From ChEMBL document CHEMBL3784932, “Design, synthesis and docking studies of novel dipeptidyl boronic acid proteasome inhibitors constructed from αα- and αβ-amino acids” (Bioorg Med Chem Lett, 2016)
# pIC50: −log10 of the molar value.
# Assays:
# [1] = Cytotoxicity against human RPMI8226 cells after 72 hrs by MTS assay; type: functional, cell-based; conditions: RPMI-8226, 72 h
# Method in brief: (§1)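 Cellular IC50 from a ten-concentration series, each concentration tested in triplicate.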
# [2] = Cytotoxicity against human ARH77 cells after 72 hrs by MTS assay; type: functional, cell-based; conditions: ARH-77, 72 h; method in brief: as §1
# [3] = Cytotoxicity against human U266 cells after 72 hrs by MTS assay; type: functional, cell-based; conditions: U-266, 72 h; method in brief: as §1
# [4] = target: T1, Proteasome Macropain subunit MB1 (Homo sapiens, UniProt P28074); experiment: Inhibition of chymotrypsin like activity of human erythrocyte-derived 20S proteasome preincubated for 10 mins using Suc-LLVY-AMC as substrate after 60 mins by fluorescence assay; conditions: for pIC50: read-out: IC50
# T1 sequence (P28074 whole entry): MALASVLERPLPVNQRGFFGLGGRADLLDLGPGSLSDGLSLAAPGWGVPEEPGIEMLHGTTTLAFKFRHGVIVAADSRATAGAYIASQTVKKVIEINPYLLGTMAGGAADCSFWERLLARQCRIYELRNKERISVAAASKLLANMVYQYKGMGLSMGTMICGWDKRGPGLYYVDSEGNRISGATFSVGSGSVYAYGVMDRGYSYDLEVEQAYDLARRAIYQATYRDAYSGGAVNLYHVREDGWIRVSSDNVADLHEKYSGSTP
# Method in brief: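 Enzymatic IC50 from eight inhibitor concentrations, each point assayed in duplicate; β5 (chymotrypsin-like) subunit of human proteasome.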
Structure (SMILES),pIC50 [1],pIC50 [2],pIC50 [3],pIC50 [4],IC50 [4]
COCCC(=O)N[C@@H](Cc1ccccc1)C(=O)N[C@@H](CC(C)C)B(O)O,8.14,8.04,7.94,8.07,
O=C(N[C@@H](Cc1ccccc1)C(=O)N[C@H](CB(O)O)c1ccccc1)c1ccccc1,,,,,Not Active
COCC(=O)N[C@@H](Cc1ccccc1)C(=O)N[C@@H](CC(C)C)B(O)O,8.34,8.24,8.22,8.20,
CC(C)C[C@H](NC(=O)[C@H](Cc1ccccc1)NC(=O)CC(C)(C)C)B(O)O,,8.08,8.10,8.33,
CC(C)C[C@@H](NC(=O)CC(NC(=O)[C@H]1CCCc2ccccc21)c1cccc(F)c1)B(O)O (some centres undefined),,,,8.99,
CC(C)C[C@H](NC(=O)[C@H](Cc1ccccc1)NC(=O)C1CCCC1)B(O)O,,8.41,8.61,8.32,
O=C(N[C@@H](Cc1ccccc1)C(=O)N[C@@H](CCc1ccccc1)CB(O)O)c1ccccc1,,,,,Not Active
CC(C)C[C@@H](CB(O)O)NC(=O)[C@H](Cc1ccccc1)NC(=O)c1ccccc1,,,,,Not Active
O=C(N[C@@H](Cc1ccccc1)C(=O)N[C@H](CB(O)O)c1ccccc1)c1cnccn1,,,,,Not Active
O=C(N[C@@H](Cc1ccccc1)C(=O)N[C@@H](CCc1ccccc1)CB(O)O)c1cnccn1,,,,,Not Active
CCCC(=O)N[C@@H](Cc1ccccc1)C(=O)N[C@@H](CC(C)C)B(O)O,8.25,8.10,8.07,8.16,
CC(C)C[C@@H](CB(O)O)NC(=O)[C@H](Cc1ccccc1)NC(=O)c1cnccn1,,,,,Not Active
CC(C)C[C@H](NC(=O)[C@H](Cc1ccccc1)NC(=O)[C@H]1CCCc2ccccc21)B(O)O,,,,8.92,
CC(C)C[C@H](NC(=O)[C@H](Cc1ccccc1)NC(=O)c1cccc2c1CCCC2)B(O)O,,,,8.80,
CC(C)C[C@H](NC(=O)[C@H](Cc1ccccc1)NC(=O)c1cnccn1)B(O)O [BORTEZOMIB],,8.22,8.24,,
